Among the data in ChEMBL document CHEMBL1156266, “Antisense oligonucleotides containing conformationally constrained 2',4'-(N-methoxy)aminomethylene and 2',4'-aminooxymethylene and 2'-O,4'-C-aminomethylene bridged nucleoside analogues show improved potency in animal models” (J Med Chem, 2010) are Tm values, retold here.

SMILES strings stand for the structures.

The subject of this assay is Nucleic Acid. Briefly: Binding affinity to mouse PTEN mRNA assessed as melting temperature at 4 uM by thermal denaturation assay. It counts as nucleic-acid assay. The method, boiled down: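 Duplex with complementary length-matched RNA; UV absorbance versus temperature curves in 100 mM Na+, 10 mM phosphate, 0.1 mM EDTA, 4 μM each strand. Tm is the average of two experiments.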

By Tm is commonly meant the temperature at which the thermal transition is half complete. As to `Cc1cn([C@H]2C[C@H](OP(O)(=S)OC[C@H]3O[C@@H](n4cnc5c(=O)[nH]c(N)nc54)[C@H](O)[C@@H]3OP(O)(=S)OC[C@H]3O[C@@H](n4cnc5c(=O)[nH]c(N)nc54)[C@H](O)[C@@H]3OP(O)(=S)OC[C@H]3O[C@@H](n4ccc(N)nc4=O)[C@H](O)[C@@H]3OP(O)(=S)OC[C@]34CO[C@@H]([C@H](n5ccc(N)nc5=O)O3)[C@@H]4OP(O)(=S)OC[C@]34CO[C@@H]([C@H](n5ccc(=O)[nH]c5=O)O3)[C@@H]4O)[C@@H](COP(O)(=S)O[C@H]3[C@@H](O)[C@H](n4ccc(N)nc4=O)O[C@@H]3COP(O)(=S)O[C@H]3[C@@H](O)[C@H](n4cnc5c(N)ncnc54)O[C@@H]3COP(O)(=S)O[C@H]3[C@@H](O)[C@H](n4ccc(N)nc4=O)O[C@@H]3COP(O)(=S)O[C@H]3[C@@H](O)[C@H](n4cnc5c(=O)[nH]c(N)nc54)O[C@@H]3COP(O)(=S)O[C@H]3[C@@H](O)[C@H](n4cnc5c(N)ncnc54)O[C@@H]3COP(O)(=S)O[C@H]3C[C@H](n4cc(C)c(=O)[nH]c4=O)O[C@@H]3COP(O)(=S)O[C@H]3[C@H]4OC[C@@]3(COP(O)(=S)O[C@H]3[C@H]5OC[C@@]3(CO)O[C@H]5n3ccc(N)nc3=O)O[C@H]4n3ccc(=O)[nH]c3=O)O2)c(=O)[nH]c1=O` (some centres not stated), the Tm turned out to be 58 °C.

As to `Cc1cn([C@H]2C[C@H](OP(O)(=S)OC[C@H]3O[C@@H](n4cnc5c(=O)[nH]c(N)nc54)[C@H](O)[C@@H]3OP(O)(=S)OC[C@H]3O[C@@H](n4cnc5c(=O)[nH]c(N)nc54)[C@H](O)[C@@H]3OP(O)(=S)OC[C@H]3O[C@@H](n4ccc(N)nc4=O)[C@H](O)[C@@H]3OP(O)(=S)OC[C@H]3O[C@@H](n4ccc(N)nc4=O)[C@H](O)[C@@H]3OP(O)(=S)OC[C@H]3O[C@@H](n4cc(C)c(=O)[nH]c4=O)C[C@@H]3O)[C@@H](COP(O)(=S)O[C@H]3[C@@H](O)[C@H](n4ccc(N)nc4=O)O[C@@H]3COP(O)(=S)O[C@H]3[C@@H](O)[C@H](n4cnc5c(N)ncnc54)O[C@@H]3COP(O)(=S)O[C@H]3[C@@H](O)[C@H](n4ccc(N)nc4=O)O[C@@H]3COP(O)(=S)O[C@H]3[C@@H](O)[C@H](n4cnc5c(=O)[nH]c(N)nc54)O[C@@H]3COP(O)(=S)O[C@H]3[C@@H](O)[C@H](n4cnc5c(N)ncnc54)O[C@@H]3COP(O)(=S)O[C@H]3C[C@H](n4cc(C)c(=O)[nH]c4=O)O[C@@H]3COP(O)(=S)O[C@H]3C[C@H](n4cc(C)c(=O)[nH]c4=O)O[C@@H]3COP(O)(=S)O[C@H]3[C@@H](O)[C@H](n4ccc(N)nc4=O)O[C@@H]3CO)O2)c(=O)[nH]c1=O` (some centres not stated), the Tm was found to be 48.5 °C.
